Hits are enriched below; roughly 1.7% of the tested compounds scored in any of these assays.
STEP inh: blocks human striatal-enriched tyrosine phosphatase | AID 588621 | inhibition, % at 20 µM | recombinant STEP, OMFP fluorogenic substrate, fluorescence | P54829 | 360,000 tested, 0.25% active;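 active = inhibition at 20 µM, scaled per plate between control wells, above about 37%, limit read from the data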
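Test system: STEP tyrosine phosphatase / Reagent: OMFP at 25 µM / Doses: 20 µM, 1% DMSO / Read-out: percent inhibition scaled to no-enzyme and uninhibited-enzyme controls, plate-pattern corrected / Detection: FITC-channel fluorescence of OMFP product / Medium: Bis-Tris buffer pH 6.0, 2.5 mM DTT, 0.005% Tween 20 / Schedule: 20 min at room temperature, dark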
DNMT1 block: DNMT1 (human) enzyme inhibition | P26358 | DNMT1 molecular beacon, Hinp1I cleavage, fluorescence | inhibition (reported as % activation of signal), % at 10 µM | 360,000 tested, 0.83% active | AID 588458; in the data active = inhibition above about 50%
Scp-1 inhibitor: inhibitors of human Scp-1 phosphatase. Q9GZU7. Recombinant Scp1, phosphopeptide, malachite green phosphate absorbance. inhibition, % at 20 µM. 340,000 tested, 0.88% active. AID 493091;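 active = inhibition above about 50% at 20 µM, limit read from the data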
Target sequence (Q9GZU7 76-261 limits assumed): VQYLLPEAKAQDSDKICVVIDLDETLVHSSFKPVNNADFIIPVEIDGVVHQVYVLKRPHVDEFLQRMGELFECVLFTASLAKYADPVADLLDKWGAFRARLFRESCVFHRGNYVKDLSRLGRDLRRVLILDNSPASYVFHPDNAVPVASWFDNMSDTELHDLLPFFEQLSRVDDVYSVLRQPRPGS
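Test system: SCP-1 phosphatase catalytic domain, residues 76-261; measured by: colorimetric phosphate reagent with accelerator and stabiliser, absorbance at 630 nm; timing: enzyme reaction 45 min at room temperature, colour 5 min, stabilisation 30 min; also added: Phosphorylated 17-residue peptide substrate; compound dosing: one concentration, 20 µM, with 1.0% DMSO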
SUMO1 PPI mod: SUMO1-SIM interaction modulation; SUMO1 binding to a labelled peptide, TR-FRET, 1 h; inhibition, % at 20 µM; 360,000 tested, 0.33% active; AID 602429; in the data active = inhibition above about 37%
Target sequence (P63165 whole entry, looked up): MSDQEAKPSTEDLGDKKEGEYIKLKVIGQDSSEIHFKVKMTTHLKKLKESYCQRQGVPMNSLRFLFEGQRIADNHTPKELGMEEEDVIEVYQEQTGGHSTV
LMPTP block: LMPTP (human) inhibition; P24666; recombinant LMPTP-A, OMFP fluorogenic substrate, fluorescence intensity; inhibition, % at 20 µM; 360,000 tested, 0.22% active; AID 651560;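 active = compounds that cut the enzyme signal by at least half of the control window in the single-dose screen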
Target sequence (P24666 whole entry, looked up): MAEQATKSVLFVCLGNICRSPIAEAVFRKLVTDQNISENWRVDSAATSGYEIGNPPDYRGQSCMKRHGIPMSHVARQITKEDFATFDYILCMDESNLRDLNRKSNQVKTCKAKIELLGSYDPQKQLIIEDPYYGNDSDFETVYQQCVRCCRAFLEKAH
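Buffer or medium: Bis-Tris pH 6.0, DTT, detergent; Assay system: LMPTP-A enzyme; Quantity: 0.625 nM enzyme; Detection: endpoint fluorescence intensity; Times: 50 min dark incubation at room temperature; Controls: substrate-only low control, DMSO enzyme-plus-substrate high control; Doses: single 20 µM dose; Read-out: percent inhibition versus substrate-only and uninhibited controls; Reagent: 400 µM OMFP.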
STEP inh conf: confirmation of human STEP phosphatase inhibitors. AID 623866. shares compounds with STEP inh. 520 tested, 32% active. inhibition, % at 20 µM. recombinant STEP, OMFP fluorogenic substrate, fluorescence; call rule not given here
Numbers stand for hits; 0 = inactive; - = no result given.

SMILES	STEP inh	DNMT1 block	Scp-1 inhibitor	SUMO1 PPI mod	LMPTP block	STEP inh conf
Cc1ccccc1N1CCN(C(=S)c2ccc(-c3ccc([N+](=O)[O-])cc3)o2)CC1	0	0	0	0	0	-
S=C(c1ccc(Br)cc1)N1CCN(Cc2ccccc2)CC1	90.2	0	0	0	0	38.3
Cc1ccc(NC(=O)Cn2cncc2-c2ccc([N+](=O)[O-])cc2)cc1C	48.3	0	0	0	0	0
CCCN(C(=O)c1ccc(N2CCCC2=O)cc1)C1CCS(=O)(=O)C1 (configuration not stated)	0	0	0	0	0	-
CN(C)c1ccc(C(=S)N2CCN(Cc3ccccc3)CC2)cc1	84.8	0	0	0	0	39.5
Cc1ccc(S(=O)(=O)N2CCN(C(=O)Cn3c(=O)oc4ccccc43)CC2)c(C)c1	0	0	0	0	0	-
CC1CN(S(=O)(=O)c2cccc(C(=O)N(C)C3CCCCC3)c2)CC(C)O1 (configuration not stated)	0	0	-	0	0	-
Cn1c(=O)[nH]c(=O)c2c1nc(SCCN1CCCCC1)n2CCCc1ccccc1	80	0	0	0	0	46
Cc1cc(=O)oc2cc(NC(=O)c3ccccc3OC(F)F)ccc12	0	0	0	0	0	-
O=C(O)c1cc(S(=O)(=O)O)ccc1O	0	0	0	0	0	-
Fc1ccc(-n2c(=S)[nH]c3cccnc32)cc1	65	0	0	0	0	0
O=S(=O)(O)c1cc(O)c2cc(Nc3ccccc3)ccc2c1	71.9	98.5	88.1	77.2	83.3	100.1
COc1ccc(NC(=O)CCCN2C(=O)/C(=C\c3ccco3)SC2=S)cc1	0	0	0	0	0	-
O=S1OCCN1c1ccccc1 (configuration not stated)	42.2	0	0	0	0	0
CC1(C)Cc2c(sc(NC(=O)C(=O)NCCCN3CCOCC3)c2C#N)CO1	68.3	0	0	0	0	0
Cc1cccc(OCCOCCN2CCNCC2)c1C	0	0	0	0	0	-
CCNc1nc(NC(N)=S)nc(NC(C)(C)C)n1	37	0	0	0	0	0
COCC(=O)Nc1ccccc1C(=O)Nc1ccc(OC)cc1	0	0	0	0	0	-
Cc1ccc(Cn2c(SCCN3CCCCC3)nc3c2c(=O)[nH]c(=O)n3C)cc1	61	0	0	0	0	0
O=C(Cn1ccnc1[N+](=O)[O-])N(CCO)CCO	0	0	-	0	0	-
O=C(COc1coc(CN2CCN(c3ccc(F)cc3)CC2)cc1=O)Nc1ccccc1	0	0	0	0	0	-
CC(=O)N1CCc2cc(S(=O)(=O)NC(C(=O)NC(C)c3ccccc3)C(C)C)ccc21 (configuration not stated)	0	0	0	0	0	-
CCOC(=O)c1cnn(-c2ncnc3sc(C)c(C)c23)c1N	70	0	0	0	0	0
Cc1ccc(NC(=S)N(CCCN2CCOCC2)Cc2cccs2)c(C)c1	55	0	0	0	0	0
CCOn1c(=O)c(-c2ccccc2)[n+]([O-])c2ccccc21	0	0	0	0	0	-
SMILES	STEP inh	DNMT1 block	Scp-1 inhibitor	SUMO1 PPI mod	LMPTP block	STEP inh conf
O=C(NCc1ccc2c(c1)OCO2)OCc1ccccc1	-	-	-	0	0	-
Cc1ccc(-c2nnn(CC(=O)Nc3ccc(S(=O)(=O)N4CCC(C)CC4)cc3)n2)cc1	0	0	0	0	0	-
CCOC(=O)c1cnn(-c2ccc(C)cc2)c1N	0	0	0	0	0	-
Cc1cc(C(=O)CSc2nnc(-c3cccs3)n2Cc2ccccc2)c(C)n1C	0	0	0	0	0	-
Cc1c(C(=O)O)cccc1-c1ccc(/C=C2\SC(=O)NC2=O)o1	0	0	0	0	0	-
COc1ccc(NC(=O)CN2C(=O)COc3ccc(C)cc32)c(OC)c1	72.3	0	0	0	0	0
COc1ccc(N2CCN(c3nc4c(C)cccn4c(=O)c3C=C(C#N)C#N)CC2)cc1	63	0	0	0	0	0
CCCCC(=O)Nc1ccc2c(c1)nc(CCN1CCOCC1)n2C	46	0	0	0	0	0
COc1ccc(NC(=S)NCCCN2CCCC2=O)c(OC)c1	46	0	0	0	0	0
Nc1ccc2c(O)cc(S(=O)(=O)O)cc2c1	37.5	93.1	67.3	0	0	67.9
Oc1ccc(C(=S)N2CCN(Cc3ccccc3)CC2)cc1	61.9	0	0	0	0	0
CCCS(=O)(=O)NC(=O)C1(C)CCCN(C(=O)c2ccccc2)C1 (configuration not stated)	0	0	-	0	0	-
CCOc1cc2c(c3c1C(c1ccccc1)N(S(=O)(=O)c1ccc(C)cc1)C3)C(=O)C=CC2=O (configuration not stated)	0	0	-	0	0	-
O=C1CC(=O)Nc2cc(S(=O)(=O)NCc3cccs3)ccc2N1	74	0	0	0	0	0
COc1cc(Cl)ccc1OC1(C)CCN(Cc2cccn2-c2nccs2)C1 (configuration not stated)	0	0	-	0	0	-
COc1ccccc1CNC(=O)CN(C)S(=O)(=O)c1ccc(F)cc1	0	0	0	0	0	-
CC(C)N(C)CCOC(=O)c1ccccc1Br	77.9	0	0	0	0	0
CN(C)C(=O)CSc1nc2cc(S(=O)(=O)N3CCOCC3)ccc2o1	0	0	0	0	0	-
CSc1ncccc1C(=O)OCC(=O)N(CC(C)C)c1c(N)n(Cc2ccccc2)c(=O)[nH]c1=O	0	0	0	0	0	-
CN1CCN(C(=S)C(=O)Nc2ccccc2)CC1	41	0	0	0	0	0
S=C1NC(C23CC4CC(CC(C4)C2)C3)=CC(c2ccc3c(c2)OCO3)N1 (configuration not stated)	62	0	0	0	0	25
COc1ccc(-c2csc(N3CCC(C(N)=O)(N4CCCCC4)CC3)n2)cc1	71.1	0	0	0	0	0
CC(Oc1ccc(Br)cc1)C(=O)NNC(=O)CCN1CCN(c2ccccc2)CC1 (configuration not stated)	0	0	0	0	0	-
CCN1CCN(C(=S)c2ccc(Br)cc2)CC1	88	0	0	0	0	45
O=C(COc1ccccc1-c1ccccc1)NCc1ccco1	0	0	0	0	0	-
SMILES	STEP inh	DNMT1 block	Scp-1 inhibitor	SUMO1 PPI mod	LMPTP block	STEP inh conf
CC(=O)Nc1c2c(nn1-c1cccc(Cl)c1)CS(=O)(=O)C2	0	0	0	0	0	-
O=C(/C=C/c1ccccc1Cl)N1CCN(c2ncccn2)CC1	68	0	0	0	0	0
COC(=O)C1=C(CS(=O)(=O)c2ccc(Cl)cc2)NC(=O)NC1c1ccc(O)cc1 (configuration not stated)	92.6	0	0	0	0	0
O=C(NCc1ccco1)c1nc2c(nnn2Cc2ccccc2Cl)c(=O)[nH]1	0	0	0	0	0	-
CC(C)Oc1ccc(OCCCN2CCCCCC2)cc1	53.1	0	0	0	0	0
Nc1c(C(=O)N/N=C/c2ccc([N+](=O)[O-])cc2)cnn1-c1ccccc1	51.7	0	0	0	0	0
COC(=O)c1sccc1NC(=O)c1ccc(C#N)cc1	98.2	0	116.5	0	0	0
Cc1ccc(C(=S)N2CCN(Cc3ccccc3)CC2)s1	77.6	0	0	0	0	41.8
CCN1CCN(C(=S)c2ccc(O)cc2)CC1	88	0	0	0	0	49
O=C(CN1CCOCC1)NNC(=O)c1ccc(Cl)cc1	0	0	0	0	0	-

Screening data: PubChem BioAssay, Sanford-Burnham Center for Chemical Genomics
